Laboratory results published in the EternaBench riboswitch data.

Tested on: MS2 coat protein
Assay: apparent Kd, MS2 coat protein; higher = weaker binding; RNA-MaP array; FMN 200 µM where present
How it was run: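 SNAP-549-labelled MS2 coat protein, doubled from 0.7 or 1.5 nM to 3 µM, was titrated over designs transcribed by stalled E. coli RNA polymerase on Illumina sequencing-chip clusters. Titrations were run without and then with constant ligand in 100 mM Tris-HCl pH 7.5, 80 mM KCl, 4 mM MgCl2, BSA, DTT, yeast tRNA and Tween-20. The apparent Kd is the median of filtered per-cluster fits to green signal normalised to red-channel RNA signal and control-cluster median Fmax.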

[1] = designed as: ON switch for flavin mononucleotide, no ligand
[2] = ligand present: flavin mononucleotide, designed as: ON switch for flavin mononucleotide
[3] = designed as: OFF switch for flavin mononucleotide, no ligand
[4] = ligand present: flavin mononucleotide, designed as: OFF switch for flavin mononucleotide

Sequence: GCUAUCGCAUGAGGAUAUGGUCAGCUUUGCUGACCAGAAGGCAUGUCAUAAGACAUGAGGAUCACCCAUGUAGUUAAGAUAGCA
- apparent Kd [1]: 0.84 µM
- apparent Kd [2]: 0.0505 µM

Sequence: GCUCCUCGAGUUAGGAUAUGUCGGCUAUCUAAAUGAUAGAAGGGACAUGAGGAUCACCCAUGUCACGGGAUUGA
- apparent Kd [3]: 0.0567 µM
- apparent Kd [4]: 0.0587 µM

Sequence: GCUCUAUGCUAGAAGGCGUGAAACAUGAGGAUCACCCAUGUCAGAGAUAUGAGGAUAUAGCAUAGAGCAAAAGACGGAAACGUC
- apparent Kd [1]: 0.0134 µM
- apparent Kd [2]: 0.00541 µM

Sequence: GCUGCAUAGGCAGGAUAUGCAAAAGCAGAUGCAAAGCAUCUGCAAAAUACAUGAGGAUCACCCAUGUAGAAGGGCCUGUGCAGU
- apparent Kd [3]: 0.0231 µM
- apparent Kd [4]: 0.0206 µM

Sequence: GCUGCAUGCAGAGGAUAUAUAACAUGAGGAUCACCCAUGUUAAUAAUAUGGAUAAACCAGAUAGUAUAGAAGGCUGCAUGCAGC
- apparent Kd [3]: 0.0195 µM
- apparent Kd [4]: 0.0238 µM

Sequence: GCUGGUCGAGGAUAUAUAUGACGUGCUUCGGCACGAAGGUCACAUGAGGAUCACCCAUGUAGAAGGCGACCAGC
- apparent Kd [3]: 0.0564 µM
- apparent Kd [4]: 0.39 µM

Sequence: GCUGUAUAUGAGAAGGCGAUCAUGAAACAUGAUCGAGGAUAUCAUGUUUACAUGAGGAUCACCCAUGUAUGGGUAUAAUGCAGC
- apparent Kd [1]: 0.417 µM
- apparent Kd [2]: 0.0241 µM

Sequence: GCUGUCGCAUGAGGAUAUGGUCAGCUUUGCUGACCAGAAGGCAUGUCAAUAGACAUGAGGAUCACCCAUGUAGUUAGGGCGGCU
- apparent Kd [1]: 0.571 µM
- apparent Kd [2]: 0.0574 µM

Sequence: GCUGUCGCGUGAGGAUAUGGUCUGCAGUGCUGACCAGAAGGCAUGUCGAUAGACAUGAGGAUCACCCAUGUGGUUAGGGCGGCU
- apparent Kd [1]: 0.804 µM
- apparent Kd [2]: 0.351 µM

Sequence: GCUUGUGAAGGAUAUACUGGAGGAGUGCGAUAGAAGCACGAACAUGAGGAUCACCCAUGUAGAAGGUCAGGCGU
- apparent Kd [3]: 0.0244 µM
- apparent Kd [4]: 0.0291 µM

Sequence: GGAAAACAUGAGGAUCACCCAUGUGAGGAUAUCGAUGUCCAAAGGAAAGUGCGGGACUCGAGAAGGCACUUGGA
- apparent Kd [3]: 0.0454 µM
- apparent Kd [4]: 0.039 µM

Sequence: GGAAAACAUGAGGAUCACCCAUGUGAGGAUAUCGAUGUCCAGGGCCGGGUGCGGGACUCGAGAAGGCACUUGGA
- apparent Kd [3]: 0.0645 µM
- apparent Kd [4]: 0.0416 µM

Sequence: GGAAAACAUGAGGAUCACCCAUGUGAGGAUAUGAGCGUCUAGUUGAGAGAUUGGACGCUCAGAAGGCACAUGCC
- apparent Kd [3]: 0.0285 µM
- apparent Kd [4]: 0.247 µM

Sequence: GGAAAUCAUGUAGGAUAUGCAUGGCGAAGCUACGCAGAAGGACAUGAGGAUCACCCAUGUUAAAGCUACCGAGUUCGGUGGCAA
- apparent Kd [3]: 0.18 µM
- apparent Kd [4]: 0.148 µM

Sequence: GGAAAUCAUGUAGGAUAUGCAUGGCGAAGCUACGCAGAAGGACAUGAGGAUCACCCAUGUUAUAGCUACCAAGUUAGGUGGCAA
- apparent Kd [3]: 0.139 µM
- apparent Kd [4]: 0.144 µM

Sequence: GGAAGUCAAAGACUUCCUUAACGAACAUGAGGAUCACCCAUGUAGGAUAUGCUACUCAAAGAGUAGCAGAAGGACAUGUGUCUU
- apparent Kd [3]: 0.0321 µM
- apparent Kd [4]: 0.168 µM

Sequence: GGACAUGUCGUCUACAUGAGGAUCACCCAUGUCGAUAGACAUGAGGAUAUCGAUAAGAAUUGUAUCGAGAAGGCAUGUAGGUCC
- apparent Kd [1]: 0.0684 µM
- apparent Kd [2]: 0.0506 µM

Sequence: GGACAUGUCGUCUACAUGAGGAUCACCCAUGUCGAUAGACAUGAGGAUAUCGAUACAAAUUGUAUCGAGAAGGCAUGCAGGUCC
- apparent Kd [1]: 0.0187 µM
- apparent Kd [2]: 0.0177 µM

Sequence: GGACAUUUACAGAAGGGCAAGUUAGAUAGUGAAUAUUUAGUUCUGACUUGCAGGAUAUGUUGAACAUGAGGAUCACCCAUGUCC
- apparent Kd [1]: 0.0144 µM
- apparent Kd [2]: 0.0106 µM

Sequence: GGACAUUUACAGAAGGGCAAGUUUUAUAGUGAAUAUUUAGUUCUGACUUGCAGGAUAUGUUGAACAUGAGGAUCACCCAUGUCC
- apparent Kd [1]: 0.0164 µM
- apparent Kd [2]: 0.0105 µM

Sequence: GGACAUUUACAGAAGGGCAAUUUAUUUAUUGAUUAUUUAGUUCUGUUUUGCAGGAUAUGUUUUACAUGAGGAUCACCCAUGUCC
- apparent Kd [1]: 0.0668 µM
- apparent Kd [2]: 0.0362 µM

Sequence: GGACGACUCAUUAACAUGAGGAUCACCCAUGUCAAAAGACAUGAGGAUAUGGAUCCUAAUUGGAUCCAGAAGGCAUGGUCGUCC
- apparent Kd [1]: 0.944 µM
- apparent Kd [2]: 0.0518 µM

Sequence: GGACGCGUAGGAUAUGCAAUCGAAGUCGAGUUUUCUGGUGGACAUGAGGAUCACCCAUGUAGAAGGAUGUAGCA
- apparent Kd [3]: 0.0442 µM
- apparent Kd [4]: 0.0334 µM

Sequence: GGACGUCCCAUUAACAUGAGGAUCACCCAUGUCAAAAGACAUGAGGAUAUGCAUCCUAAUUGGAUGCAGAAGGCAUGGACGUCC
- apparent Kd [1]: 1.18 µM
- apparent Kd [2]: 0.0873 µM

Sequence: GGACGUUACAUCUACAUGAGGAUCACCCAUGUCUCUUGAGAUGAGGAUAUGUAUACGAAUCGUUUAUAGAAGGCAUGUACGUCC
- apparent Kd [1]: 0.0398 µM
- apparent Kd [2]: 0.0464 µM

Sequence: GGAGACCUCACAGGAUAUGCUGGACUUUGUCCAGCAGAAGGGUGAACAUGAGGAUCACCCAUGUGGUCUUCCAAAAUAUUUAAU
- apparent Kd [1]: 0.693 µM
- apparent Kd [2]: 0.28 µM

Sequence: GGAGACCUCACAGGAUAUGCUGGACUUUGUCCAGCAGAAGGGUGAAUACAUGAGGAUCACCCAUGUGGUCUCCAAAUAUUUAAU
- apparent Kd [1]: 1.17 µM
- apparent Kd [2]: 0.0753 µM

Sequence: GGAGAGUUCACAGGAUAUCAUGGGUAGUUAUUUUGAGAAGGGUGAACAAGGAACAUGAGGAUCACCCAUGUAUCCUGGGAGGGC
- apparent Kd [1]: 0.0244 µM
- apparent Kd [2]: 0.0368 µM
